Results of several laboratories.
Lines come from different studies, so protocols differ.
USP51: Ubiquitin carboxyl-terminal hydrolase 51 (USP51, Homo sapiens, UniProt Q70EK9)
CA12: Carbonic anhydrase 12 (CA12, Homo sapiens, UniProt O43570)
DRD3: D(3) dopamine receptor (DRD3, Homo sapiens, UniProt P35462)
SLC6A3: Sodium-dependent dopamine transporter (SLC6A3, Homo sapiens, UniProt Q01959)
PPARG: Peroxisome proliferator-activated receptor gamma (PPARG, Homo sapiens, UniProt P37231)
Lyn: Tyrosine-protein kinase Lyn (Lyn, Mus musculus, UniProt P25911)

With `O=c1cc(-c2ccccc2)oc2cc(O)c(O)c(O)c12` the inhibition was 95% (USP51; enzyme activity, inhibitor; 5 µM).
With `CCN(c1cc(C#CCN2CCOCC2)cc(C(=O)NCc2c(C)cc(C)[nH]c2=O)c1C)[C@H]1CC[C@H](N(C)CCOC)CC1` the inhibition was 10% (Protein arginine N-methyltransferase 1 (PRMT1, Homo sapiens, UniProt Q99873); enzyme activity, inhibitor; 1 µM).
The inhibition of `Cc1ccc(-c2nn(-c3ccccc3)cc2C2c3sc(=O)[nH]c3SC3C(=O)N(c4ccccc4)C(=O)C32)cc1` (stereo not shown) is reported as 33.2% (CA12; enzyme activity, inhibitor, absorbance; 0.1 µM).
With `CC(O)c1ccc(-c2ccc(CNCCc3ccc(S(N)(=O)=O)cc3)o2)cc1` (stereo not shown) the inhibition was -9.5% (DRD3; enzyme activity, inhibitor; 10 µM).
`Clc1ccc(C(c2ccccc2)c2nnnn2CCCN2CCC(CCc3ccccc3)CC2)cc1` (stereo not shown) has an inhibition of 78.4% (SLC6A3; transporter uptake, inhibitor; HEK293; 1 µM).
With `COc1ccccc1O` the inhibition was 0% (USP51; enzyme activity, inhibitor; 5 µM).
The inhibition of `NS(=O)(=O)c1ccc(CCNCc2cccc3ccccc23)cc1` is reported as 39.3% (DRD3; enzyme activity, inhibitor; 10 µM).
The inhibition of `C[C@H](CCC(=O)NCC(=O)O)[C@H]1CC[C@H]2[C@@H]3[C@H](O)C[C@@H]4C[C@H](O)CC[C@]4(C)[C@H]3C[C@H](O)[C@]12C` is reported as 0% (USP51; enzyme activity, inhibitor; 5 µM).
For `O=C(c1ccc(Cl)cc1)N(Cc1ccccc1)C1CCCCC1`, the inhibition was 14.6% (PPARG; cell-free assay; 10 µM).
The inhibition of `CCOC(=O)C1CSc2[nH]c(=O)sc2C1c1cn(-c2ccccc2)nc1-c1ccccc1` (stereo not shown) is reported as 46.7% (CA12; enzyme activity, inhibitor, absorbance; 1 µM).
For `O=C(c1cccc(Cl)c1)N1CCN(CCNc2cc(=O)oc3ccccc23)CC1`, the inhibition was -11.3% (DRD3; enzyme activity, inhibitor; 10 µM).
With `CCN(CC)CCNC(=O)c1c(C)[nH]c(/C=C2\C(=O)Nc3ccc(F)cc32)c1C` the inhibition was 98% (Lyn; enzyme activity, inhibitor; 10 µM).
The inhibition of `NC(=O)NC1NC(=O)NC1=O` (stereo not shown) is reported as 13% (USP51; enzyme activity, inhibitor; 5 µM).
`Fc1ccc(C(c2ccc(F)cc2)c2nnnn2CCCCN2CCN(Cc3ccccc3)CC2)cc1` gave an inhibition of 95.7% (SLC6A3; transporter uptake, inhibitor; HEK293; 1 µM).
`O=C(CN1CCN(c2ccc(F)cc2)CC1)Nc1cc(Cl)cc(Cl)c1` has an inhibition of -6.1% (DRD3; enzyme activity, inhibitor; 10 µM).
With `O=c1ccc2cc3ccoc3cc2o1` the inhibition was 0% (USP51; enzyme activity, inhibitor; 5 µM).
The inhibition of `CNC(=O)c1cc(Oc2ccc(NC(=O)Nc3ccc(Cl)c(C(F)(F)F)c3)cc2)ccn1` is reported as 95% (Lyn; enzyme activity, inhibitor; 10 µM).
`c1ccc(CCCC2CCN(CCCn3nnnc3C(c3ccccc3)c3ccccc3)CC2)cc1` has an inhibition of 30.4% (SLC6A3; transporter uptake, inhibitor; HEK293; 1 µM).
`Nc1ncnc2c1ncn2[C@@H]1O[C@H](CO)C[C@H]1O` has an inhibition of 24% (USP51; enzyme activity, inhibitor; 5 µM).
For `Clc1ccc(C(c2ccccc2)c2nnnn2CCCCN2CCC(Cc3ccc(Cl)c(Cl)c3)CC2)cc1` (stereo not shown), the inhibition was 67.8% (SLC6A3; transporter uptake, inhibitor; HEK293; 1 µM).
For `CCOc1ccc(CNCC(O)c2ccccc2)cc1Br` (stereo not shown), the inhibition was 11.4% (DRD3; enzyme activity, inhibitor; 10 µM).
`Clc1ccc(C(c2ccc(Cl)cc2)c2nnnn2CCCCN2CCC(Cc3ccccc3)CC2)cc1` has an inhibition of 78.5% (SLC6A3; transporter uptake, inhibitor; HEK293; 1 µM).
For `N#CC1CSc2[nH]c(=O)sc2C1c1cn(-c2ccccc2)nc1-c1ccc(Br)cc1` (stereo not shown), the inhibition was 61.5% (CA12; enzyme activity, inhibitor, absorbance; 1 µM).
`C=C1C[C@@]2(O)O[C@@]3(C[C@H]2C(C)C)[C@@H](C)CC[C@@H]13` gave an inhibition of 11% (USP51; enzyme activity, inhibitor; 5 µM).
`Fc1ccc(C(c2ccc(F)cc2)c2nnnn2CCCCN2CCC(c3ccccc3)CC2)cc1` has an inhibition of 94.6% (SLC6A3; transporter uptake, inhibitor; HEK293; 1 µM).
The inhibition of `CCOC(=O)C1CSc2[nH]c(=O)sc2C1c1cn(-c2ccccc2)nc1-c1ccc(Cl)cc1` (stereo not shown) is reported as 46.4% (CA12; enzyme activity, inhibitor, absorbance; 0.1 µM).
For `CC(=O)O[C@H]1[C@H](O[C@@H]2[C@@H](O)[C@@H](O)[C@H](Oc3c(-c4ccc(O)cc4)oc4cc(O)cc(O)c4c3=O)O[C@H]2C)O[C@H](CO)[C@@H](O)[C@@H]1O`, the inhibition was 58% (Aromatase (CYP19A1, Homo sapiens, UniProt P11511); enzyme activity, inhibitor; 20 µg/mL).
`CN(C)C1CCN(CC#Cc2nn(C3CCCC3)c3nc(NCc4ccccc4)ncc23)C1` (stereo not shown) gave an inhibition of 23% (Calcium/calmodulin-dependent protein kinase type IV (CAMK4, Homo sapiens, UniProt Q16566); enzyme activity, inhibitor, FRET; 10 µM).
The inhibition of `O=C1NC(=S)C(=Cc2cn(-c3ccccc3)nc2-c2ccc(Br)cc2)S1` is reported as 32.3% (CA12; enzyme activity, inhibitor, absorbance; 1 µM).
For `CNc1cc(Oc2cc(C(=O)Nc3cc(N4CCN(C)CC4)cc(C(F)(F)F)c3)ccc2C)ncn1`, the inhibition was -18% (Serine/threonine-protein kinase ATR (ATR, Homo sapiens, UniProt Q13535); target engagement in cells, inhibitor, chemoproteomics; Huh-7; 1 µM).
`COc1cc(NC(C)=O)c(Cl)cc1C(=O)Nc1nccs1` has an inhibition of 31.6% (PPARG; cell-free assay; 10 µM).
`NS(=O)(=O)c1ccc(CCNCc2ccc(-c3ccccc3F)o2)cc1` has an inhibition of 44.2% (DRD3; enzyme activity, inhibitor; 10 µM).
For `Cc1ccc(Nc2nccc(N(C)c3ccc4c(C)n(C)nc4c3)n2)cc1S(N)(=O)=O`, the inhibition was 66% (Lyn; enzyme activity, inhibitor; 0.3 µM).
For `CC(C)c1ccccc1OCCOCC(O)CN1CCN(c2cccc(C(F)(F)F)c2)CC1` (stereo not shown), the inhibition was 14.3% (DRD3; enzyme activity, inhibitor; 10 µM).
The inhibition of `Clc1ccc(C(c2ccccc2)c2nnnn2CCCN2CCC(Cc3ccccc3)CC2)cc1` (stereo not shown) is reported as 93.8% (SLC6A3; transporter uptake, inhibitor; HEK293; 1 µM).
With `CCOC(=O)C1CSc2[nH]c(=O)sc2C1c1cn(-c2ccccc2)nc1-c1ccc(OC)cc1` (stereo not shown) the inhibition was 37.6% (CA12; enzyme activity, inhibitor, absorbance; 0.1 µM).
For `Nc1cc[nH]c(=O)n1`, the inhibition was 27% (USP51; enzyme activity, inhibitor; 5 µM).
For `CCOC(=O)C1CSc2[nH]c(=O)sc2C1c1cn(-c2ccccc2)nc1-c1ccc(Br)cc1` (stereo not shown), the inhibition was 31.5% (CA12; enzyme activity, inhibitor, absorbance; 0.1 µM).
For `c1ccc(CCC2CCN(CCCn3nnnc3C(c3ccccc3)c3ccccc3)CC2)cc1`, the inhibition was 68.3% (SLC6A3; transporter uptake, inhibitor; HEK293; 1 µM).
`O=C(CCN1CCC(O)(c2ccc(F)cc2)C1)c1ccc2c(c1)OCCO2` (stereo not shown) gave an inhibition of 9% (DRD3; enzyme activity, inhibitor; 10 µM).
